pIC50: −log10 of the molar value. Activity calls are given as the source filed them. No cut-off for these calls is given here.
Key:
[1] = test system: Jurkat; experiment: Cell cycle arrest in human Jurkat E6-1 cells assessed as accumulation at S phase at 40 uM after 24 hrs by FACS flow cytometry; format: functional
Procedure, shortened: (§1)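 Jurkat E6 T-lymphoblasts in RPMI 1640 with 10% FBS, 37 °C, 5% CO2. […] Chicken red blood cells were added as internal standard. Cells were fixed in ice-cold EtOH and stained with 1 μg/mL DAPI on ice for 1 h before flow cytometry of phase distribution. Vehicle control was 0.5% DMSO.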

[2] = test system: Jurkat; experiment: Cell cycle arrest in human Jurkat E6-1 cells assessed as accumulation at G2/M phase at 40 uM after 24 hrs by FACS flow cytometry; format: functional
Procedure, shortened: (§2)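 Jurkat E6 cells grown in RPMI 1640 with 10% FBS at 37 °C, 5% CO2. Compounds were serially diluted in medium starting 50% above the M21 IC50. 4.0 × 10^5 cells were exposed for 24 h, then washed and spiked with chicken red blood cells as internal standard. Cells were fixed in ice-cold ethanol, stained with 1 μg/mL DAPI on ice for 1 h, and phase distribution was read by flow cytometry. The control was 0.5% DMSO.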

[3] = test system: HT-29; experiment: Cytotoxicity against human HT-29 cells after 48 hrs by SRB assay; format: functional, cell-based; details: HT-29, 48 h
Procedure, shortened: (§3)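 NCI sulforhodamine B protocol. Cells were grown in high-glucose DMEM with 5% FBS and seeded per well at 4 × 10^3 (HT-29), 3.5 × 10^3 (M21) or 3 × 10^3 (MCF-7), then allowed 24 h to attach. Serial dilutions from 200 μM to 780 nM final were applied in DMSO <0.5% for 48 h. Cells were fixed with cold TCA (10% final) and stained with SRB, with absorbance read at 530–568 nm. Growth inhibition was computed against day-0 plates, giving the 50% inhibitory concentration. At least two experiments in triplicate, CV <10%.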

[4] = test system: MCF7; experiment: Cytotoxicity against human MCF7 cells after 48 hrs by SRB assay; format: functional, cell-based; details: MCF7, 48 h; procedure, shortened: as §3
[5] = test system: Jurkat; experiment: Cell cycle arrest in human Jurkat E6-1 cells assessed as accumulation at G0/G1 phase at 40 uM after 24 hrs by FACS flow cytometry; format: functional
Procedure, shortened: (§4)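 Jurkat E6 cells cultured in RPMI 1640 with 10% FBS at 37 °C, 5% CO2. Compounds serially diluted in medium, starting 50% above the M21 IC50. 4.0 × 10^5 cells were exposed for 24 h. Cells were washed with PBS, chicken red blood cells added as internal standard, and fixed in ice-cold EtOH. After 1 h on ice in PBS with 1 μg/mL DAPI, phase distribution was read by flow cytometry. DMSO-treated cells served as control.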

[6] = test system: M21; experiment: Cytotoxicity against human M21 cells after 48 hrs by SRB assay; format: functional, cell-based; details: M21, 48 h; procedure, shortened: as §3
[7] = test system: M21; experiment: Induction of DNA damage response in human M21 cells assessed as phosphorylation of H2AX into gammaH2AX at IC50 after 24 hrs by DAPI staining-based immunofluorescence assay; format: functional, cell-based
Procedure, shortened: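 M21 cells (1 × 10^5) on fibronectin-coated coverslips, grown 24 h, then exposed to agent for 24 h at 37 °C; 0.5% DMSO control. Fixed with 3.7% formaldehyde and permeabilized with 0.1% saponin/3% BSA. Probed with mouse anti-H2AX pS139 antibody for 2 h at room temperature. Nuclei counterstained with DAPI; nuclear γH2AX foci viewed by epifluorescence microscopy.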

[8] = test system: Jurkat; experiment: Cell cycle arrest in human Jurkat E6-1 cells assessed as accumulation at G2/M phase at 25 uM after 24 hrs by FACS flow cytometry; format: functional; procedure, shortened: as §2
[9] = test system: Jurkat; experiment: Cell cycle arrest in human Jurkat E6-1 cells assessed as accumulation at G0/G1 phase at 25 uM after 24 hrs by FACS flow cytometry; format: functional; procedure, shortened: as §4
[10] = test system: Jurkat; experiment: Cell cycle arrest in human Jurkat E6-1 cells assessed as accumulation at S phase at 25 uM after 24 hrs by FACS flow cytometry; format: functional; procedure, shortened: as §2
[11] = test system: Jurkat; experiment: Cell cycle arrest in human Jurkat E6-1 cells assessed as accumulation at S phase at 28 uM after 24 hrs by FACS flow cytometry; format: functional; procedure, shortened: as §1
[12] = test system: Jurkat; experiment: Cell cycle arrest in human Jurkat E6-1 cells assessed as accumulation at G2/M phase at 28 uM after 24 hrs by FACS flow cytometry; format: functional; procedure, shortened: as §2
[13] = test system: Jurkat; experiment: Cell cycle arrest in human Jurkat E6-1 cells assessed as accumulation at G0/G1 phase at 28 uM after 24 hrs by FACS flow cytometry; format: functional; procedure, shortened: as §4
[14] = test system: Jurkat; experiment: Cell cycle arrest in human Jurkat E6-1 cells assessed as accumulation at S phase at 29 uM after 24 hrs by FACS flow cytometry; format: functional; procedure, shortened: as §1
[15] = test system: Jurkat; experiment: Cell cycle arrest in human Jurkat E6-1 cells assessed as accumulation at G0/G1 phase at 29 uM after 24 hrs by FACS flow cytometry; format: functional; procedure, shortened: as §4
[16] = test system: Jurkat; experiment: Cell cycle arrest in human Jurkat E6-1 cells assessed as accumulation at G2/M phase at 29 uM after 24 hrs by FACS flow cytometry; format: functional; procedure, shortened: as §2
[17] = test system: Jurkat; experiment: Cell cycle arrest in human Jurkat E6-1 cells assessed as accumulation at S phase at 48 uM after 24 hrs by FACS flow cytometry; format: functional; procedure, shortened: as §1
[18] = test system: Jurkat; experiment: Cell cycle arrest in human Jurkat E6-1 cells assessed as accumulation at G0/G1 phase at 48 uM after 24 hrs by FACS flow cytometry; format: functional; procedure, shortened: as §4
[19] = test system: Jurkat; experiment: Cell cycle arrest in human Jurkat E6-1 cells assessed as accumulation at G2/M phase at 48 uM after 24 hrs by FACS flow cytometry; format: functional; procedure, shortened: as §2
[20] = test system: Jurkat; experiment: Cell cycle arrest in human Jurkat E6-1 cells assessed as accumulation at G0/G1 phase at 57 uM after 24 hrs by FACS flow cytometry; format: functional; procedure, shortened: as §4
[21] = test system: Jurkat; experiment: Cell cycle arrest in human Jurkat E6-1 cells assessed as accumulation at G2/M phase at 57 uM after 24 hrs by FACS flow cytometry; format: functional; procedure, shortened: as §2
[22] = test system: Jurkat; experiment: Cell cycle arrest in human Jurkat E6-1 cells assessed as accumulation at S phase at 57 uM after 24 hrs by FACS flow cytometry; format: functional; procedure, shortened: as §1
[23] = test system: Jurkat; experiment: Cell cycle arrest in human Jurkat E6-1 cells assessed as accumulation at G0/G1 phase at 32 uM after 24 hrs by FACS flow cytometry; format: functional; procedure, shortened: as §4
[24] = test system: Jurkat; experiment: Cell cycle arrest in human Jurkat E6-1 cells assessed as accumulation at S phase at 32 uM after 24 hrs by FACS flow cytometry; format: functional; procedure, shortened: as §1
[25] = test system: Jurkat; experiment: Cell cycle arrest in human Jurkat E6-1 cells assessed as accumulation at G2/M phase at 32 uM after 24 hrs by FACS flow cytometry; format: functional; procedure, shortened: as §2
[26] = test system: Jurkat; experiment: Cell cycle arrest in human Jurkat E6-1 cells assessed as accumulation at G2/M phase at 12 uM after 24 hrs by FACS flow cytometry; format: functional; procedure, shortened: as §4
[27] = test system: Jurkat; experiment: Cell cycle arrest in human Jurkat E6-1 cells assessed as accumulation at G0/G1 phase at 12 uM after 24 hrs by FACS flow cytometry; format: functional; procedure, shortened: as §4
[28] = test system: Jurkat; experiment: Cell cycle arrest in human Jurkat E6-1 cells assessed as accumulation at S phase at 12 uM after 24 hrs by FACS flow cytometry; format: functional; procedure, shortened: as §2

CCNC(=O)Nc1cccc(S(=O)(=O)Oc2ccccc2C)c1
Activity [1]: 60% | Activity [2]: 15% | pIC50 [3]: 4.36 | pIC50 [4]: 4.26 | Activity [5]: 25% | pIC50 [6]: 4.29 | Activity [7]: Active

Cc1ccccc1NS(=O)(=O)c1cccc(NC(=O)NCCCCl)c1
Activity [8]: 17% | Activity [9]: 45% | pIC50 [3]: 4.38 | pIC50 [4]: 4.28 | Activity [10]: 38% | pIC50 [6]: 4.22

Cc1ccccc1OS(=O)(=O)c1cccc(NC(=O)NCCCCl)c1
pIC50 [3]: 4.68 | Activity [11]: 38% | pIC50 [4]: 4.57 | Activity [12]: 19% | Activity [13]: 43% | pIC50 [6]: 4.54

CCCc1ccccc1NS(=O)(=O)c1ccc(NC(=O)NCCCl)cc1
pIC50 [3]: 4.68 | Activity [14]: 44% | Activity [15]: 28% | Activity [16]: 28% | pIC50 [6]: 4.54

Cc1ccccc1NS(=O)(=O)c1ccc(NC(=O)NCCCl)cc1
Activity [17]: 35% | pIC50 [3]: 4.26 | Activity [18]: 45% | Activity [19]: 20% | pIC50 [6]: 4.20

O=C(NCCCCl)Nc1cccc(S(=O)(=O)Oc2ccc(O)cc2)c1
Activity [20]: 43% | Activity [21]: 9% | Activity [22]: 48% | pIC50 [6]: 4.31

CCNC(=O)Nc1cccc(S(=O)(=O)Oc2ccc(O)cc2)c1
Activity [23]: 43% | pIC50 [3]: 4.12 | pIC50 [4]: 4.19 | pIC50 [6]: 4.38 | Activity [24]: 39% | Activity [25]: 18%

CCNC(=O)Nc1cccc(S(=O)(=O)Oc2ccccc2CC)c1
Activity [26]: 11% | Activity [27]: 26% | pIC50 [3]: 4.48 | Activity [28]: 63% | pIC50 [6]: 4.52 | Activity [7]: Active

Reference: ChEMBL document CHEMBL2163200, “Synthesis, biological evaluation, and structure-activity relationships of novel substituted N-phenyl ureidobenzenesulfonate derivatives blocking cell cycle progression in S-phase and inducing DNA double-strand breaks” (J Med Chem, 2012)
